pIC50: −log10 of the molar value.

For series [1], the target named is T1, Calmodulin-sensitive adenylate cyclase (Bacillus anthracis, UniProt P40136).
T1 sequence (P40136 whole entry): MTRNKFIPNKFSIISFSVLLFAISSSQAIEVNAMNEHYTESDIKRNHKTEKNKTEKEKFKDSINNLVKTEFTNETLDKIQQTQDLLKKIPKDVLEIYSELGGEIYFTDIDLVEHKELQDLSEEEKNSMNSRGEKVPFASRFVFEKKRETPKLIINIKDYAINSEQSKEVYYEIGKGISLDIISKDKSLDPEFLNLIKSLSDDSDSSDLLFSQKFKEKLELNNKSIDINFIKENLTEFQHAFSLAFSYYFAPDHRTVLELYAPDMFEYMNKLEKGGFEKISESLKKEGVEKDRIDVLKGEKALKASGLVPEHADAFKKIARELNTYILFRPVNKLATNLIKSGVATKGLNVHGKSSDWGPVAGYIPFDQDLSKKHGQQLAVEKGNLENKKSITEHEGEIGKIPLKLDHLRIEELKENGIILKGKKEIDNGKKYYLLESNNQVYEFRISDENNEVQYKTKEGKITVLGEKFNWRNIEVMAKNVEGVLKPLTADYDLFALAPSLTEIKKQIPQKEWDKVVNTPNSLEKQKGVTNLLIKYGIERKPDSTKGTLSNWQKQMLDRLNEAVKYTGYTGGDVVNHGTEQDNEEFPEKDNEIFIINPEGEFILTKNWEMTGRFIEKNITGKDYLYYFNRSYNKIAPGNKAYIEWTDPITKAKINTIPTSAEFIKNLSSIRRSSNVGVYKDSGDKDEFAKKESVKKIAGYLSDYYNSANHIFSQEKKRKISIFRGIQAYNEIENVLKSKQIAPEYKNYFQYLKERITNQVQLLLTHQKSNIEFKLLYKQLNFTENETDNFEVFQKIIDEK
Description: Inhibition of Bacillus anthracis edema factor by cell free assay. The essentials: (§1)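 Run cell-free on the bacterial enzyme, with the phosphono diphosphate forms (nucleoside triphosphate analogues) added directly rather than the bisamide prodrugs; an IC50 was obtained.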

Series [2] is described as follows: Inhibition of Bordetella pertussis ACT by cell free assay. In short, it runs like this: as §1
A short description of series [3]: Inhibition of Bordetella pertussis ACT exposed to mouse J774.A1 cells assessed as inhibition of ACT-induced cAMP accumulation cells pretreated for 5 hrs measured after 30 mins followed by enzyme addition by immunoassay. The format is cell-based.
In the next series the test system is J774.A1. Briefly: Cytotoxicity against mouse J774.A1 cells assessed as reduction in cell viability at 10 uM measured after 5 hrs by Cell TiterGlo Luminescent assay relative to control. The class given is cell-based. Conditions: j774.a1, 5 h.

With `CC(C)Cc1sc(N)nc1-c1ccc(P(=O)(O)OP(=O)(O)OP(=O)(O)O)o1`, the results for the pIC50 in series [1] and in series [2] were 5.30 and 4.80, respectively.

As to `CC(C)OC(=O)[C@H](Cc1ccccc1)NP(=O)(COCCc1nc(N)sc1-c1cccnc1)N[C@@H](Cc1ccccc1)C(=O)OC(C)C`, the pIC50 (as a rule, −log10 of the IC50, conventionally taken in molar units) in series [3] is 5.58. Besides, the Activity with J774.A1 turned out to be 99%.

With `COc1ccc(-c2sc(N)nc2CCOCP(=O)(N[C@@H](Cc2ccccc2)C(=O)OC(C)C)N[C@@H](Cc2ccccc2)C(=O)OC(C)C)c(C)c1`, the pIC50 in series [3] was 5.94. For the same compound, the Activity in the series with J774.A1 is listed as 57%.

`CNS(=O)(=O)c1ccc(-c2sc(N)nc2CCOCP(=O)(N[C@@H](Cc2ccccc2)C(=O)OC(C)C)N[C@@H](Cc2ccccc2)C(=O)OC(C)C)cc1`: in series [3], the pIC50 is below 5.00. Besides, in the series on J774.A1, the Activity is 94%.

For the compound `CC(C)OC(=O)[C@H](Cc1ccccc1)NP(=O)(COCCc1nc(N)sc1-c1ccccc1OCc1ccccc1)N[C@@H](Cc1ccccc1)C(=O)OC(C)C`, the pIC50 in series [3] was below 5.00. In addition, the Activity in the series with J774.A1 is recorded as 115%.

Turning to `CC(C)OC(=O)[C@H](Cc1ccccc1)NP(=O)(COCCc1nc(N)sc1-c1ccc(OC(C)C)cc1)N[C@@H](Cc1ccccc1)C(=O)OC(C)C`, the Activity with J774.A1 is listed as 81%.

Regarding `CNC(=O)c1cccc(-c2sc(N)nc2CCOCP(=O)(N[C@@H](Cc2ccccc2)C(=O)OC(C)C)N[C@@H](Cc2ccccc2)C(=O)OC(C)C)c1`, the pIC50 in series [3] is 5.07. For the same compound, the Activity with J774.A1 is listed as 106%.

As for `CC(C)Cc1sc(N)nc1-c1ccc(P(=O)(O)N[C@@H](Cc2ccccc2)C(=O)OC(C)C)o1`, the pIC50 in series [3] was 4.85. For the same compound, the Activity in the series on J774.A1 is reported as 86%.

As to `CC(C)OC(=O)[C@H](Cc1ccccc1)NP(=O)(COCCc1nc(N)sc1-c1cccc(F)c1)N[C@@H](Cc1ccccc1)C(=O)OC(C)C`, the Activity with J774.A1 is 99%.

Regarding `CCCCOc1cccc(-c2sc(N)nc2CCOCP(=O)(N[C@@H](Cc2ccccc2)C(=O)OC(C)C)N[C@@H](Cc2ccccc2)C(=O)OC(C)C)c1`, in the series with J774.A1, the Activity was 35%.

As to `CNS(=O)(=O)c1cccc(-c2sc(N)nc2CCOCP(=O)(N[C@@H](Cc2ccccc2)C(=O)OC(C)C)N[C@@H](Cc2ccccc2)C(=O)OC(C)C)c1`, the Activity in the series on J774.A1 stood at 99%.

On to `CC(C)OC(=O)[C@H](Cc1ccccc1)NP(=O)(COCc1csc(N)n1)N[C@@H](Cc1ccccc1)C(=O)OC(C)C`, for which the pIC50 in series [3] was below 5.00. Further, the Activity with J774.A1 is 83%.

Take `Nc1ncnc2c1ncn2CCOCP(=O)(O)OP(=O)(O)OP(=O)(O)O` [ADEFOVIR DIPHOSPHATE]: the pIC50 in series [1] is 7.44; in series [2] it was 7.75.

On to `CC(C)OC(=O)[C@H](Cc1ccccc1)NP(=O)(COCCc1nc(N)sc1-c1cccc(OCc2ccccc2)c1)N[C@@H](Cc1ccccc1)C(=O)OC(C)C`, for which the Activity in the series on J774.A1 stood at 72%.

With `Nc1nc(CCOCP(=O)(O)OP(=O)(O)OP(=O)(O)O)c(-c2cccc(F)c2)s1`, the pIC50 in series [2] is 6.50.

`COc1cc(OC)cc(-c2sc(N)nc2CCOCP(=O)(N[C@@H](Cc2ccccc2)C(=O)OC(C)C)N[C@@H](Cc2ccccc2)C(=O)OC(C)C)c1`: the pIC50 in series [3] was 5.84. Further, in the series with J774.A1, the Activity was 86%.

`CC(C)OC(=O)[C@H](Cc1ccccc1)NP(=O)(COCCc1csc(N)n1)N[C@@H](Cc1ccccc1)C(=O)OC(C)C`: the pIC50 in series [3] is below 5.00. For the same compound, in the series with J774.A1, the Activity was 72%.

On to `CC(C)Oc1ccc(-c2sc(N)nc2CCOCP(=O)(O)OP(=O)(O)OP(=O)(O)O)cc1`, for which, in series [2], the pIC50 was 6.73.

On to `CNC(=O)c1ccc(-c2sc(N)nc2CCOCP(=O)(N[C@@H](Cc2ccccc2)C(=O)OC(C)C)N[C@@H](Cc2ccccc2)C(=O)OC(C)C)cc1`, for which, in the series on J774.A1, the Activity stood at 99%.

With `CC(C)OC(=O)[C@H](Cc1ccccc1)NP(=O)(COCCn1cnc2c(N)ncnc21)N[C@@H](Cc1ccccc1)C(=O)OC(C)C`, the pIC50 in series [3] was 6.82. For the same compound, the Activity with J774.A1 came to 93%.

For `CC(C)OC(=O)[C@H](Cc1ccccc1)NP(=O)(COCCc1nc(N)sc1-c1ccccc1)N[C@@H](Cc1ccccc1)C(=O)OC(C)C`, in the series on J774.A1, the Activity turned out to be 112%.

Consider `Nc1nc(CCOCP(=O)(O)OP(=O)(O)OP(=O)(O)O)c(-c2cccc(OCc3ccccc3)c2)s1`, for which the pIC50 in series [2] was 6.72.

For the compound `CC(C)Cc1sc(N)nc1-c1ccc(P(=O)(NC(Cc2ccccc2)C(=O)OC(C)C)N[C@@H](Cc2ccccc2)C(=O)OC(C)C)o1` (stereo not given in full), the negative-log IC50 (pIC50) in series [3] was 5.67. Further, the Activity with J774.A1 worked out at 88%.

Take `CC(C)OC(=O)[C@H](Cc1ccccc1)NP(=O)(COCCc1nc(N)sc1-c1cccc(OC(C)C)c1)N[C@@H](Cc1ccccc1)C(=O)OC(C)C`: the pIC50 in series [3] is 5.76. Further, the Activity with J774.A1 is 44%.

On to `CC(C)OC(=O)[C@H](Cc1ccccc1)NP(=O)(COCCc1nc(N)sc1Sc1ccccc1)N[C@@H](Cc1ccccc1)C(=O)OC(C)C`, for which the pIC50 in series [3] was 6.03. Besides, the Activity in the series with J774.A1 was found to be 36%.

Consider `CNC(=O)c1ccc(-c2sc(N)nc2CCOCP(=O)(O)OP(=O)(O)OP(=O)(O)O)cc1`, for which the pIC50 in series [2] is 7.43.

For the compound `Nc1nc(CCOCP(=O)(O)OP(=O)(O)OP(=O)(O)O)c(-c2ccccc2OCc2ccccc2)s1`, the pIC50 in series [1] was 5.11; in series [2], 6.74.

Regarding `CC(C)OC(=O)[C@H](Cc1ccccc1)NP(=O)(COCc1nc(N)sc1-c1ccccc1)N[C@@H](Cc1ccccc1)C(=O)OC(C)C`, the pIC50 in series [3] is 5.33. Moreover, the Activity in the series with J774.A1 was 54%.
